What was measured:
Rattus norvegicus [1] = species on record: Rattus norvegicus; assay: Mutagenic activity (Ames Salmonella Test) in the presence of rat liver S-9 fraction in TA-98 strain; assay type: functional
In short: (§1)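 Liver 9000g supernatant (1.0 mg protein, PBS-diluted, filtered) plus NADPH (1 mg/plate) went into histidine/biotin-supplemented top agar with overnight TA-98 or TA-100 culture. Compound in Me2SO was added last, with Me2SO as control. His+ revertants were counted after 40 h at 37 °C in the dark, averaging ≥2 plates.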

Rattus norvegicus [2] = species on record: Rattus norvegicus; assay: Toxicity (Ames Salmonella Test) in the presence of rat liver S-9 fraction in TA-100 strain (4*10e7 dilution); assay type: organism-based
In short: (§2)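 TA-100 bacteria are exposed to varying compound concentrations for 30 min at 37 °C. They are then diluted to about 10³ bacteria/mL and plated on histidine-enriched (4.5 mM) agar. Surviving colonies are counted.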

Rattus norvegicus [3] = species on record: Rattus norvegicus; assay: Mutagenic activity (Ames Salmonella Test) in the presence of rat liver S-9 fraction in TA-100 strain; assay type: functional; in short: as §1
Rattus norvegicus [4] = species on record: Rattus norvegicus; assay: Mutagenic activity (Ames Salmonella Test) in the presence of rat liver S-9 fraction in TA-100 strain at a conc. of 1000 ug; assay type: functional; in short: as §1
Rattus norvegicus [5] = species on record: Rattus norvegicus; assay: Mutagenic activity (Ames Salmonella Test) in the presence of rat liver S-9 fraction in TA-98 strain at aconc. of 1000 ug; assay type: functional
In short: as §1, with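 “Male Sprague-Dawley rats received Arochlor 1254 (500 mg/kg in corn oil) and were killed 48 h later. Liver” for “Liver”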

Rattus norvegicus [6] = species on record: Rattus norvegicus; assay: Toxicity (Ames Salmonella Test) in the presence of rat liver S-9 fraction in TA-100 strain at a conc. of 1000 ug (4*10e6 dilution); assay type: organism-based; in short: as §2
Rattus norvegicus [7] = species on record: Rattus norvegicus; assay: Toxicity (Ames Salmonella Test) in the presence of rat liver S-9 fraction in TA-100 strain (4*10e6 dilution); assay type: organism-based; in short: as §2
Rattus norvegicus [8] = species on record: Rattus norvegicus; assay: Mutagenic activity (Ames Salmonella Test) in the presence of rat liver S-9 fraction in TA-98 strain at a conc. of 1000 ug; assay type: functional
In short: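 Plate-incorporation reversion assay in TA-98 from an overnight nutrient-broth culture (2–3 × 10⁹ bacteria/mL). The compound is in Me₂SO, added last to top agar at 45 °C. NADPH 1 mg/plate. His⁺ revertants are counted after 40 h at 37 °C in the dark.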

Rattus norvegicus [9] = species on record: Rattus norvegicus; assay: Toxicity (Ames Salmonella Test) in the presence of rat liver S-9 fraction in TA-100 strain at a conc. of 500 ug (4*10e6 dilution); assay type: organism-based; in short: as §2
Rattus norvegicus [10] = species on record: Rattus norvegicus; assay: Mutagenic activity (Ames Salmonella Test) in the presence of rat liver S-9 fraction in TA-100 strain at a conc. of 500 ug; assay type: functional
In short: as §1, with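 “Male Sprague-Dawley rats received Arochlor 1254 (500 mg/kg in corn oil) and were killed 48 h later. Liver” for “Liver”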

Rattus norvegicus [11] = species on record: Rattus norvegicus; assay: Toxicity (Ames Salmonella Test) in the presence of rat liver S-9 fraction in TA-100 strain at a conc. of 500 ug (4*10e7 dilution); assay type: organism-based; in short: as §2
Rattus norvegicus [12] = species on record: Rattus norvegicus; assay: Mutagenic activity (Ames Salmonella Test) in the presence of rat liver S-9 fraction in TA-98 strain at a conc. of 500 ug; assay type: functional
In short: as §1, with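 “Male Sprague-Dawley rats received Arochlor 1254 (500 mg/kg in corn oil) and were killed 48 h later. Liver” for “Liver”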

| SMILES | Mutagenicity (Rattus norvegicus [1]) | Toxicity (Rattus norvegicus [2]) | Mutagenicity (Rattus norvegicus [3]) | Mutagenicity (Rattus norvegicus [4]) | Mutagenicity (Rattus norvegicus [5]) | Toxicity (Rattus norvegicus [6]) | Toxicity (Rattus norvegicus [7]) | Mutagenicity (Rattus norvegicus [8]) | Toxicity (Rattus norvegicus [9]) | Mutagenicity (Rattus norvegicus [10]) | Toxicity (Rattus norvegicus [11]) | Mutagenicity (Rattus norvegicus [12]) |
| --- | --- | --- | --- | --- | --- | --- | --- | --- | --- | --- | --- | --- |
| CC(C)N(O)CC(O)COc1cccc2ccccc12.O=C(O)C(=O)O (stereo unspecified) | 18 | 18 | 143 | 61 | 20 | 60 | 165 |  |  |  |  |  |
| CC(C)/[N+]([O-])=C/C(O)COc1cccc2ccccc12 (stereo unspecified) | 18 |  | 162 |  |  |  | 232 |  |  |  |  |  |
| CC(C)N(CC(O)COc1cccc2ccccc12)N=O (stereo unspecified) | 14 | 25 | 137 | 131 |  |  | 255 | 13 |  |  |  |  |
| Br.CC(C)N(O)CC(O)COc1cccc2ccccc12 (stereo unspecified) |  |  |  | 134 |  | 183 |  | 8 | 265 | 117 | 28 | 12 |
| CC(C)NO [ISOPROPYLHYDROXYLAMINE] | 18 |  | 150 |  |  |  | 230 |  |  |  |  |  |
